Bioassay records: PubChem BioAssay, several laboratories
EBNA-1 inh – blocks EBNA-1 binding to DNA; AID 1950; 0.34% of 300,000 active; inhibition, % at 14.8 µM; EBNA-1 DNA binding, fluorescence polarization; in the data active = inhibition above about 28%
HCV NS3 hel inh – inhibitors of Hepatitis C virus NS3 helicase; NS3 helicase DNA unwinding, Cy5 molecular beacon fluorescence; AID 1800; inhibition, % at 10.9 µM; 0.56% of 290,000 active;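 active = inhibition above the mean of all tested compounds plus 3 SD, set per campaign, cut at about 35% in these data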
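Assay system: hepatitis C virus NS3 helicase domain fragment enzyme. Also added: annealed dual-labelled DNA beacon duplex, ATP-started. Timing: 1 h reaction at 25 °C, ATP-initiated. Technique: Cy5 fluorescence at 0 and 60 min, beacon hairpin quenching. Evaluation: % inhibition of unwinding. Replication: one well per compound.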
core dimer inh – blocks dimerization of HCV core protein; AID 1899; TR-FRET GST/Flag-core106 dimerization, 1536-well; 0.33% of 300,000 active; inhibition, % at 5 µM;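 active = inhibition above the mean of all tested compounds plus 3 SD, set per screening campaign, cut at about 45% in these data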
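Assay system: tagged HCV core106 pair (GST and Flag); medium: KF-containing HEPES buffer, pH 7.45, DTT, CHAPS, BSA; also added: Eu donor and XL665 acceptor anti-tag antibodies; dosing: 5 µM single dose; timing: compound-protein-antibody incubation 4 h at 22.5 °C; signal: TR-FRET 671 and 617 nm emission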
ZTA counter – ZTA (EBV) inhibition in EBNA-1 counter-screen; inhibition, % at 11 µM; P03206; 0.15% of 320,000 active; ZTA-DNA binding, fluorescence polarization; in the data active = inhibition above about 33%
EBV gp42 inh – inhibitors of Epstein-Barr virus glycoprotein 42. inhibition, % (tested at 21.74 µM). Q1HVG2. 0.42% of 220,000 active. Fluorescence polarization binding assay, mP read-out. AID 1085; in the data active = inhibition above about 50%
Target sequence (Q1HVG2 whole entry, looked up): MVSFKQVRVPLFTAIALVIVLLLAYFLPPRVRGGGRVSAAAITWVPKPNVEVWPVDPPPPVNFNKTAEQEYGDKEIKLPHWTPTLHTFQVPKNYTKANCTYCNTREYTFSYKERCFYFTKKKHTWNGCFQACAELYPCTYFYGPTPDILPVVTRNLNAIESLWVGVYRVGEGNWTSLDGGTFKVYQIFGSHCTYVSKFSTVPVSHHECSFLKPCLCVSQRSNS
GPR7 antagonist – human neuropeptides B/W receptor 1 antagonism; P48145; AID 1861; 1.1% of 290,000 active; inhibition, % at 4.4 µM; GPR7-expressing cells, fluorescence antagonist assay; in the data active = inhibition above about 16%, passing the limit was not always enough;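 note: cells stimulated with the agonist NPW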
Target sequence (P48145 whole entry, looked up): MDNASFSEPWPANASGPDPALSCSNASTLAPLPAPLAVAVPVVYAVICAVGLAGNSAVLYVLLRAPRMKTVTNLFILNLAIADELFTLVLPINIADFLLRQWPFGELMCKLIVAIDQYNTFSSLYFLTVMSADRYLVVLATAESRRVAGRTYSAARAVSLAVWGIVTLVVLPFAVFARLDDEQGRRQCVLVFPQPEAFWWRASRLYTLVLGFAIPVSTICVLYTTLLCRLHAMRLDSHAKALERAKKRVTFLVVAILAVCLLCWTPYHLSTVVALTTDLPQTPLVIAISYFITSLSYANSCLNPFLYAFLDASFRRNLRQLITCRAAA
EBNA-1 inh conf – EBNA-1 (EBV) inhibition, confirmation; shares compounds with EBNA-1 inh; Recombinant EBNA-1 DBD, Cy5-DNA fluorescence polarization; inhibition, % at 14.8 µM; 35% of 830 active;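 active = mean inhibition across replicates above a set limit taken from the earlier primary screen, cut at about 28% in these data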
ZTA DNA inh trip – ZTA (EBV) inhibition, triplicate counter-screen; shares compounds with EBNA-1 inh; Zta-ZRE DNA binding, Cy5 fluorescence polarization; inhibition, % at 11.1 µM; 830 tested, under 10 active; AID 2328;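 active = mean inhibition over triplicates above a set limit taken from the primary EBNA-1 screen, cut at about 37% in these data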;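 note: purified full length Zta protein with Cy5 labeled ZRE DNA probe; inhibitors lower polarization by freeing the labeled DNA probe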
Large screens that a line does not name were inactive (follow-up assays come after a bar, where shown). Compounds with a hit are over-represented: about 2.3% of the library has one in this group of screens.

COc1cc(/C=C2/C(=O)NN(c3ccc(Cl)cc3)C2=O)cc(Br)c1O	none (no result: EBV gp42 inh)
Cc1ccc(C(=O)O)cc1NC(=O)CN1C(=O)C2C3c4ccccc4C(Br)(c4ccccc43)C2C1=O (centres undefined)	none
COc1ccc(CC(=O)NNc2ncnc3c2cnn3-c2ccccc2)cc1	none
O=C(N/N=C/c1ccc(OCC(=O)N2CCOCC2)cc1)c1ccccc1Cl	none
N#Cc1ccc(NC(=O)COC(=O)C2Cc3ccccc3CN2C(=O)c2ccccc2)cc1 (centres undefined)	EBNA-1 inh 33.0 | EBNA-1 inh conf inactive | ZTA DNA inh trip inactive
COc1ccc(-c2cn(Cc3ccc(C(=O)c4ccccc4)cc3)nn2)cc1	EBNA-1 inh 27.9 (no result: EBV gp42 inh) | EBNA-1 inh conf inactive | ZTA DNA inh trip inactive
CCOP(=O)(c1ccccc1)C(O)c1ccc(F)cc1 (centres undefined)	EBNA-1 inh 103.0 | EBNA-1 inh conf inactive | ZTA DNA inh trip inactive
COC(=O)C1CCN(S(=O)(=O)c2ccc(OC)cc2)CC1	none
CNC(=S)NNC(=O)c1sccc1OCc1cccc(C(F)(F)F)c1	EBNA-1 inh 35.3 | EBNA-1 inh conf 65.1 | ZTA DNA inh trip inactive
CCCCCCN(C(=O)CCCCCN1C(=O)NC(c2cccc([N+](=O)[O-])c2)C(C(=O)OCc2ccccc2)=C1C)C(C(=O)NCCCC)c1ccc(OCC(=O)OC)c(C(=O)OC)c1 (centres undefined)	none (no result: HCV NS3 hel inh, GPR7 antagonist)
S=c1nc[nH]c2c1[nH]c1ccc(Cl)cc12	EBNA-1 inh 42.7 | EBNA-1 inh conf inactive | ZTA DNA inh trip inactive
O=C(N/N=C\c1ccc(CNS(=O)(=O)c2ccc(Cl)cc2)o1)C(=O)Nc1ccc(Oc2ccccc2)cc1	EBNA-1 inh 29.3 | EBNA-1 inh conf 30.4 | ZTA DNA inh trip inactive
CCOc1ccc(C2C=C(c3ccc(C)cc3)Nc3nnnn32)cc1 (centres undefined)	EBNA-1 inh 51.7 | EBNA-1 inh conf inactive | ZTA DNA inh trip inactive
O=C(O)c1cccc(S(=O)(=O)N2CCCC(c3nc4c(nnn4Cc4ccccc4Cl)c(=O)[nH]3)C2)c1 (centres undefined)	none (no result: EBV gp42 inh)
COC(=O)c1ccc(NC(=O)CN2CCN(c3ccccn3)CC2)cc1	none
COc1ccccc1N1CCN(c2ccc([N+](=O)[O-])cc2Cl)CC1	EBNA-1 inh 38.2 | EBNA-1 inh conf inactive | ZTA DNA inh trip inactive
COc1cc(CC(=O)Nc2sc3c(c2C(N)=O)CCCC3)cc(OC)c1OC	EBNA-1 inh 48.6 (no result: EBV gp42 inh) | EBNA-1 inh conf inactive | ZTA DNA inh trip inactive
N#Cc1nc(-c2ccc(Cl)cc2)oc1NCc1cccc2c1OCO2	EBNA-1 inh 27.8 | EBNA-1 inh conf 30.0 | ZTA DNA inh trip inactive
Cc1ccc(-n2nc3c(c2NC(=O)c2ccc4c(c2)OCO4)CSC3)cc1	EBNA-1 inh 46.5 | EBNA-1 inh conf inactive | ZTA DNA inh trip inactive
O=C(N/C(=C\c1ccc(Br)cc1)c1nc2ccccc2[nH]1)c1ccco1	EBNA-1 inh 49.0 | EBNA-1 inh conf 33.2 | ZTA DNA inh trip inactive
Nc1nnnn1/N=C/c1ccccc1OCc1ccccc1	EBNA-1 inh 28.8 | EBNA-1 inh conf inactive | ZTA DNA inh trip inactive
Cc1cccc(OCc2nnc(SCC(=O)Nc3cc(C)on3)n2C)c1	EBNA-1 inh 31.0 | EBNA-1 inh conf inactive | ZTA DNA inh trip inactive
COc1ccccc1Nc1nnc(SCC(=O)Nc2cc(C)on2)s1	EBNA-1 inh 35.3 | EBNA-1 inh conf inactive | ZTA DNA inh trip inactive
COc1ccc(Nc2nnc(SCC(=O)c3cc4ccccc4o3)s2)cc1	EBNA-1 inh 44.1 | EBNA-1 inh conf 36.9 | ZTA DNA inh trip inactive
COc1cc(/C=C(\C#N)c2nc3ccccc3s2)cc([N+](=O)[O-])c1O	none (no result: EBNA-1 inh, core dimer inh, ZTA counter)
CCn1nc(C)c(CNC(=O)c2cc(COc3ccc(C)nc3)on2)c1C	none (no result: EBV gp42 inh)
CCOC(=O)C1CCN(Cc2ccc(Cl)c(Cl)c2)CC1	EBNA-1 inh 45.5 | EBNA-1 inh conf inactive | ZTA DNA inh trip inactive
CCSc1nc2c(c(=O)[nH]1)C(c1ccncc1)C(C(=O)OC(C)C)=C(C)N2 (centres undefined)	none
CS(=O)(=O)N(CC(=O)N/N=C/c1ccc(OCC(=O)N2CCOCC2)cc1)c1ccccc1Cl	EBNA-1 inh 35.6 | EBNA-1 inh conf inactive | ZTA DNA inh trip inactive
NC(=S)n1[nH]c(-c2ccc([N+](=O)[O-])cc2)c(N=Nc2ccccc2[N+](=O)[O-])c1=O	none (no result: EBNA-1 inh, core dimer inh, ZTA counter)
COc1cccc(CC(NC(C)=O)C(=O)NC2CCN(c3c(Cc4ccccc4)c(C)nc4ncnn34)CC2)c1 (centres undefined)	none
Cc1cc(NC(=O)NCc2ccccc2)c(=O)n(Cc2ccccc2F)c1	none (no result: EBV gp42 inh)
CN(CC(=O)Nc1cccc(Cl)c1)S(=O)(=O)c1ccc2c(c1)n(C)c(=O)c(=O)n2C	none (no result: EBV gp42 inh)
CNS(=O)(=O)c1cn(CC(=O)NCc2ccc(OC)cc2)cc1S(=O)(=O)NC	none (no result: EBV gp42 inh)
COc1ccc(-c2ccc(C#N)c(SCC(=O)NCCc3ccccc3)n2)cc1OC	EBNA-1 inh 28.1 | EBNA-1 inh conf inactive | ZTA DNA inh trip inactive
CC(=O)c1cccc(N=Cc2c(O)c3ccccc3oc2=O)c1	none (no result: EBV gp42 inh)
CC(C)(C)C1CCC(OCC(O)CN2CCN(c3ccccn3)CC2)CC1 (centres undefined)	none
O=C(Nc1ccccc1F)c1cc2c(s1)-c1ccccc1S(=O)(=O)C2	EBNA-1 inh 52.8 | EBNA-1 inh conf 56.6 | ZTA DNA inh trip inactive
Cc1cc(Cl)cc(C)c1OCC(=O)N1CCN(c2ncccn2)CC1	none (no result: EBNA-1 inh, HCV NS3 hel inh, core dimer inh, EBV gp42 inh, GPR7 antagonist)
O=C(NCc1csc(-c2cccs2)n1)Nc1cccc(Cl)c1	EBNA-1 inh 28.4 | EBNA-1 inh conf inactive | ZTA DNA inh trip inactive
Cc1ccc(NC(=O)CSc2nnc(NC(=O)c3ccc(S(=O)(=O)N4CCOCC4)cc3)s2)cc1	EBNA-1 inh 56.4 | EBNA-1 inh conf 84.3 | ZTA DNA inh trip inactive
O=C(COc1ccccc1)NCc1ccc(-n2cccc2)cc1	EBNA-1 inh 91.8 | EBNA-1 inh conf 41.6 | ZTA DNA inh trip inactive
CCOc1ccc(-n2c(=O)c3sccc3n(CC(=O)Nc3cccc(OC)c3)c2=O)cc1	EBNA-1 inh 51.6 | EBNA-1 inh conf 31.0 | ZTA DNA inh trip inactive
N#Cc1ccccc1OCC(=O)Nc1c(C(=O)C2CC2)oc2ccccc12	EBNA-1 inh 30.1 | EBNA-1 inh conf 91.7 | ZTA DNA inh trip inactive
CCOc1ccc(/C=N/NC(=O)c2ccc(CSc3nc4ccccc4[nH]3)cc2)cc1	EBNA-1 inh 32.8 | EBNA-1 inh conf 39.1 | ZTA DNA inh trip inactive
CCCc1nnc(NC(=O)CCC(=O)N2CCN(Cc3ccc(F)cc3)CC2)s1	none (no result: EBV gp42 inh)
CCCC(CCC)c1nnc(NC(=O)c2ccco2)s1	none (no result: EBV gp42 inh)
CCOP(=O)(c1ccccc1)C(O)c1ccc([N+](=O)[O-])cc1 (centres undefined)	none (no result: EBV gp42 inh)
Cc1ccc(N2CC(C(=O)Nc3nnc(SCC(=O)Nc4cc(C)on4)s3)CC2=O)cc1 (centres undefined)	EBNA-1 inh 34.4 | EBNA-1 inh conf inactive | ZTA DNA inh trip inactive
